GRIN3A LBD mod = modulates the human NR3A ligand-binding domain; NR3A LBD differential scanning fluorimetry, Tm shift; 0% = protein alone, 100% = glycine-bound protein; Tm shift relative to glycine control, % at 25 µM; 340,000 tested, 2.5% active; AID 1259313;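 active = melting temperature shift of at least 10% of the positive control shift, at one fixed dose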
SKN-1 inh = inhibitors of C. elegans SKN-1; 360,000 tested, 0.49% active; C. elegans VP596 Pgst-4::GFP/RFP ratio, acrylamide-induced, 24 h; inhibition, % at 21.8 µM;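 active = interference check ratio from 0.5 to 1.5 plus GFP to RFP signal ratio inhibition reaching or exceeding a fixed threshold, cut at about 30% in these data, passing the limit was not always enough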
ADAM10 inh = ADAM10 inhibition, QFRET primary screen; recombinant ADAM10, EDANS/DABCYL FRET peptide cleavage, 3 h; inhibition, % at 7 µM; 370,000 tested, 0.62% active;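 active = inhibition above a per-campaign cutoff equal to the mean of compounds falling between control-based bounds plus 3 SD, cut at about 20% in these data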;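 note: 0% = DMSO wells while the 100% control is not disclosed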
Target sequence (O14672 214-748 limits assumed): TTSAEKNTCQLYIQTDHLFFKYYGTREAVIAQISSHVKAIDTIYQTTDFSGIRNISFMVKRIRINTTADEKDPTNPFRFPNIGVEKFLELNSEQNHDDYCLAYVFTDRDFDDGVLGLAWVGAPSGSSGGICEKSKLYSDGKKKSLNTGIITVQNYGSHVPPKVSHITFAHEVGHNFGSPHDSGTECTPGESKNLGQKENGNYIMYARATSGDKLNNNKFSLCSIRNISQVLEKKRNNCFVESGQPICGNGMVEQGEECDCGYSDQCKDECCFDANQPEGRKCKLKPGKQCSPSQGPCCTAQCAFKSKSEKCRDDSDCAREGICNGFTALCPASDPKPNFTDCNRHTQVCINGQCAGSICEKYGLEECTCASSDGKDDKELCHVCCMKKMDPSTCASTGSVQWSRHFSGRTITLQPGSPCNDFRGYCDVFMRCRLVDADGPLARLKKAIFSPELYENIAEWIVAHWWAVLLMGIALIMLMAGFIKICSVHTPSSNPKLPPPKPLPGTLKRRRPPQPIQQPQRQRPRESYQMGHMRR
ADAM17 inh = ADAM17 inhibition, QFRET primary screen; P78536; recombinant ADAM17, EDANS/DABCYL FRET peptide cleavage; inhibition, % at 6.95 µM; 370,000 tested, 0.83% active; AID 720648;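 active = inhibition above the mean of compounds lying between control limits plus 3 SD, set per campaign, cut at about 8.5% in these data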;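 note: 0% = DMSO-only wells as the low control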
MT1-MMP act inh = inhibitors of human MT1-MMP activation. P50281. HT1080 RFP-PRO-GFP cells, GFP/RFP ratio fluorescence, overnight; percent of plate control window, DMSO zero. GFP/RFP ratio change, % at 20 µM. 360,000 tested, 0.061% active;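 active = GFP/RFP ratio change of at least 30% with cell ATP level not reduced by more than half and red fluorescence within 50% of control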
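Assay system: HT1080 RFP-PRO-GFP cells | Dosing: 20 µM single dose, 1% DMSO | Incubation: Cells overnight before dosing, compound overnight, 37 °C, 5% CO2 | Evaluation: GFP/RFP fluorescence ratio | Control set: DMSO-only wells and HT1080 RFP-L50D-GFP cell wells as references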
MPTP block = inhibitors of mitochondrial permeability transition pore | isolated mouse mitochondria, Ca2+ swelling absorbance, 30 min | inhibition, % at 10 µM | 360,000 tested, 1.4% active | AID 602449;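 active = inhibition of 50% or more, scaled per plate between neutral and stimulator controls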;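 note: 0% = DMSO wells given calcium and 100% = 1 mM EGTA wells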
ADAM10 confirm = confirmation of inhibitors of human ADAM10; shares compounds with ADAM10 inh; ADAM10 QFRET peptide cleavage, EDANS fluorescence; inhibition, % at 6.95 µM; 2,100 tested, 1% active; AID 743208;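 active = inhibition above about 20% chosen separately for each screening run, limit read from the data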;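 note: 0% = DMSO wells and 100% = marimastat wells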
ADAM17 counter = counter-screen for ADAM10 exosite inhibitors: inhibitors of human ADAM17; shares compounds with ADAM10 inh; ADAM17 QFRET peptide cleavage, EDANS fluorescence; inhibition, % at 6.95 µM; 2,100 tested, 0.5% active;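 active = mean triplicate inhibition above the solvent-only control wells' mean plus 3 SD, cut at about 12% in these data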;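 note: 0% = DMSO wells and 100% = marimastat wells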
ADAM10 counter = counter-screen for ADAM17 exosite inhibitors: inhibitors of human ADAM10. shares compounds with ADAM17 inh. recombinant ADAM10, EDANS/DABCYL FRET peptide cleavage, 3 h. inhibition, % at 6.95 µM. 2,900 tested, 47% active. AID 743256;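 active = mean inhibition over the triplicate runs exceeds the activity threshold set in the earlier primary screen, cut at about 20% in these data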;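 note: 0% = DMSO wells and 100% = marimastat wells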
ADAM17 confirm = human ADAM17 inhibition, confirmation; recombinant ADAM17, EDANS/DABCYL QFRET peptide cleavage; AID 743257; 2,900 tested, 65% active; shares compounds with ADAM17 inh; inhibition, % at 6.95 µM;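 active = mean inhibition across replicates above the hit cutoff set in the primary screen, cut at about 8.5% in these data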;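 note: 0% = DMSO wells and 100% = marimastat wells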
The depositor's hits bear a star; · = no result given. A selection: hits, their analogues and other compounds. The true share with any hit is near 4.7%.

SMILES | GRIN3A LBD mod | SKN-1 inh | ADAM10 inh | ADAM17 inh | MT1-MMP act inh | MPTP block | ADAM10 confirm | ADAM17 counter | ADAM10 counter | ADAM17 confirm
O=C(CSCc1ccc(Cl)cc1)NCCSCc1ccco1 | 0 | -8 | -10 | -3 | -3 | 1 | · | · | · | ·
Cc1noc(C)c1NC(=O)Nc1ccc2c(c1)C(=O)N([C@@H](C)CO)C[C@@H](C)[C@H](CN(C)C(=O)Nc1cccc3ccccc13)OCCCC[C@H](C)O2 | · | 17 | -40 | -5 | 4 | 1 | · | · | · | ·
c1ccc(OCc2nn3c(C4CCCCC4)nnc3s2)cc1 | 0 | -8 | -4 | 1 | -3 | 0 | · | · | · | ·
C[C@@H]1CN([C@H](C)CO)C(=O)c2cc(NC(=O)Nc3ccc(C(F)(F)F)cc3)ccc2O[C@H]1CN(C)S(=O)(=O)c1ccccc1 | 22* | 28 | 28* | 11* | -10 | 1 | 6 | 3 | 28* | 16*
CC(C)C[C@H](NC(=O)c1nc[nH]c1C(=O)NCc1ccccc1)C(=O)OCc1ccccc1 | -7 | 13 | 25* | 10* | 22 | 0 | 7 | 4 | 35* | 16*
CCc1ccc(-c2cn(C3CCCCC3)c(=S)[nH]2)cc1 | 1 | 5 | 29* | 9.6* | -5 | 1 | 17 | 6 | 0 | 5
COC(=O)C1=C(C)NC(C)=C(C(=O)OC)C1C1CC=CCC1 (configuration not stated) | -1 | -16 | -8 | -9 | -1 | -1 | · | · | · | ·
COCOCCn1cc(CN2CCS(=O)(=O)N(Cc3ccc(-c4ccc(Cl)c(Cl)c4)cc3)C(C(C)C)C2=O)nn1 (configuration not stated) | · | -1 | 27* | 9.1* | 4 | -2 | 8 | 3 | 28* | 20*
COc1ccc(C2=NS(=O)(=O)N(C)C(C(=O)Nc3ccc4c(c3)OCO4)=C2)cc1 | -4 | 0 | -3 | 4 | 12 | 2 | · | · | · | ·
C[C@@]12C(=O)N(c3cccc(F)c3)C(=O)N1[C@@H]1c3ccccc3OC[C@@H]1[C@H]2c1ccccc1 | -1 | 6 | 23* | 11* | -8 | -1 | 5 | 2 | 5 | 7
NC(=O)COC(=O)c1ccc(Cl)c(S(=O)(=O)N(Cc2ccccc2)c2ccc(Cl)cc2)c1 | 1 | 4 | 26* | 10* | 0 | 4 | 8 | 2 | 24* | 14*
COc1ccc(/C=C/c2nc3ccccc3n2Cc2ccccc2OC)cc1 | 0 | 5 | -163 | -53 | -16 | 17 | · | · | · | ·
CN(C(=O)CS(=O)(=O)c1cccc(Cl)c1)c1ccccc1 | -1 | -1 | 2 | -1 | 3 | 1 | · | · | · | ·
CCOC(=O)Cc1csc(NC(=O)CCNS(=O)(=O)c2ccc3c(c2)CCC(=O)N3)n1 | -3 | 20 | -1 | -4 | 1 | 0 | · | · | · | ·
COc1ccc(N(CC(=O)NCCSC2CCCCC2)S(=O)(=O)c2ccccc2)c(OC)c1 | · | -14 | 21* | 9.4* | -2 | 0 | 1 | 1 | 16 | 7
CC(/C=C/c1ccccc1)=N\NC(=O)c1cc(C)[nH]n1 | 0 | 13 | 3 | 0 | 0 | 1 | · | · | · | ·
COc1ccc(NC(=O)C2=CC(c3cccs3)=NS(=O)(=O)N2C)cc1 | 0 | -8 | -9 | 3 | -9 | 2 | · | · | · | ·
CN(C)c1ccc(NS(=O)(=O)c2ccc(Cl)cc2)cc1 | 0 | 8 | 34* | 13* | 4 | 2 | 5 | 1 | 8 | 3
O=C(/C=C/c1ccc(Cl)cc1Cl)NC(=S)Nc1ccc(CN2CCOCC2)cc1 | -3 | 8 | -5 | 0 | 7 | 4 | · | · | · | ·
O=C(CC1CCCC1)Nc1cccc(Br)c1 | -9 | 18 | 4 | 0 | -2 | 0 | · | · | · | ·
Cc1ccc(NC(=O)C2C3C=CC4(O3)C2C(=O)N(CCCN2CCOCC2)C4C(=O)NC2CCCCC2)cc1Cl (configuration not stated) | -3 | 6 | 7 | -2 | -2 | 0 | · | · | · | ·
Cc1c(NC(=S)NC(=O)CSc2ccc(Cl)cc2)cccc1C(=O)O | 0 | 17 | -9 | 0 | -2 | 0 | · | · | · | ·
CCCCNC(=O)c1nc(C2CCN(S(=O)(=O)c3csc(C(=O)O)c3)CC2)oc1-c1ccccc1 | · | 11 | 3 | 8 | -1 | 0 | · | · | · | ·
CC(C)(C)OC(=O)C(Cc1ccc(OC(C)(C)C)cc1)NC(=O)CNC(=O)OCc1ccccc1 (configuration not stated) | 1 | -7 | 25* | 13* | -11 | -1 | -1 | 0 | 15 | 8
CCOc1ccccc1/C=N/n1c(COc2ccccc2)n[nH]c1=S | 4 | 9 | 12 | 1 | 1 | 1 | · | · | · | ·
COc1ccc(C(=O)NC(=S)NNC(=O)[C@H]2C[C@@H]2c2ccccc2)cc1OC | 0 | -3 | 32* | 11* | -1 | -1 | 3 | 3 | -18 | -1
C=CCC[C@H](Cc1ccc(F)cc1)C(=O)OC[C@H](Cc1c[nH]c2ccccc12)NC(=O)[C@@H](CC=C)CC(=O)N[C@H](CO)Cc1ccccc1 | 8 | 8 | 30* | 12* | 0 | -1 | 13 | 3 | 38* | 22*
Cc1ccc(S(=O)(=O)N(Cc2ccc(Cl)cc2)c2ccccc2C(=O)NCc2ccco2)cc1 | 4 | 0 | 22* | 11* | -7 | -1 | 6 | 2 | 19 | 12*
COc1cc(CNC(C)(C)CO)cc(Br)c1OCc1ccc(Cl)cc1Cl | -6 | 33 | 1 | 1 | -9 | 12 | · | · | · | ·
COc1ccc(OC(F)(F)F)cc1CC1(C)C(=O)Nc2ccc(S(=O)(=O)NC3CCCCC3)cc21 (configuration not stated) | · | -10 | 23* | 10* | -17 | 1 | 0 | 1 | 40* | 18*

From PubChem BioAssay
